# Source: PubChem BioAssay (several laboratories)
# The sample as a whole holds a higher share of hits than the screen did.
# KCC2 mod: KCC2 cotransporter modulators, thallium flux, primary screen, cell-based, HEK293 KCC2, FluoZin-2 fluorescence, MLSMR; KCC2 cells, thallium flux FluoZin-2 fluorescence; AID 1456, 2008; 2.2% of 190,000 active; Solute carrier family 12 member 5 (Homo sapiens), Q9H2X9; B-score of Tl+ flux slope (higher = more flux/activation; lower = inhibition) at 10 µM;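 active = thallium flux slope and its plate-corrected score both differing from the plate sample mean at a set confidence after two filtering rounds, in either direction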;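 also: slope of fluorescence scaled to starting intensity during 10 to 20 s after thallium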
# ABCB6 inh MLPCN: ABCB6 transporter inhibitors, primary screen, K562-ABCB6 cells, flow cytometry, MLPCN library | ATP-binding cassette sub-family B member 6 (Homo sapiens), Q9NP58 | K562-ABCB6 porphyrin accumulation, 1 h; hits give low values | fluorescence ratio to DMSO, % at 10 µM | 0.19% of 360,000 active | AID 602162, 2011;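 active = fluorescence ratio to DMSO below 75%, the collection mean minus 3 SD; inconclusive = too few cells collected in the well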;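 also: signal is porphyrin accumulated inside mitochondria; 100% equals median channel fluorescence of DMSO control wells; lower ratio means ABCB6 inhibition with less porphyrin fluorescence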
# Target sequence (Q9NP58 whole entry, looked up): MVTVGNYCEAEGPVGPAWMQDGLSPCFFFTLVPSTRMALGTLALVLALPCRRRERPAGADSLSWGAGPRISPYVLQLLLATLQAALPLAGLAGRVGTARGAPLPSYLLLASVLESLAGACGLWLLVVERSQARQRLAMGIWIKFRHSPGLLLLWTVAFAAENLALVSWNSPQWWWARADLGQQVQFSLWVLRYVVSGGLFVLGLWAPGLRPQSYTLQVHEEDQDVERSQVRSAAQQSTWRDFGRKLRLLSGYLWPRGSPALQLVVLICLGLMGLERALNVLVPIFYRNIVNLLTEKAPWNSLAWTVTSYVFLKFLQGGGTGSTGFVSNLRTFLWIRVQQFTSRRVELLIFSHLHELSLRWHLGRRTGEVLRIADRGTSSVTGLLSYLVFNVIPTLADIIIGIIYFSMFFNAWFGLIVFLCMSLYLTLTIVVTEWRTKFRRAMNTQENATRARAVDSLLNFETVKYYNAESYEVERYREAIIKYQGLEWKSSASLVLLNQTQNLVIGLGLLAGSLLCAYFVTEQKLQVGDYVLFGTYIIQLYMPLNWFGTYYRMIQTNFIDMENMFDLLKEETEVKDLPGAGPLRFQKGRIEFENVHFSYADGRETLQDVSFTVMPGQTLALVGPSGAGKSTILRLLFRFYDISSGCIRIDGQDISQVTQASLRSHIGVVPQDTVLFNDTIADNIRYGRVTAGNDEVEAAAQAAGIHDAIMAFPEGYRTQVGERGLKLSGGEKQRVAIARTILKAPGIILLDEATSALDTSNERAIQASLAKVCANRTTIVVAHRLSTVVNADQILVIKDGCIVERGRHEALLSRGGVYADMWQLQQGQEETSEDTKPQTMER
# p-CIP stab down: p/CIP-EGFP fusion destabilizers, primary screen, fluorescence, F442A cells; decrease of EGFP signal, % at 10 µM; Q05BA5; 0.01% of 290,000 active; 16 h;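 active = EGFP signal decrease of at least 30% at 10 µM or well 3 SD below plate mean, unless failing retest; inactive = the rest, including hits failing retest or dose response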
# Dynein transport: inhibitors of GR-EGFP nuclear translocation, primary screen, dynein cargo transport inhibitor project, imaging, high-content, 3617.4 mouse cells; test concentration mostly 20 µM; stimulated with dexamethasone, 1 µM; hits give low values; z-score, hits read low; 0.47% of 220,000 active;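 active = plate z-score of nuclear minus cytoplasmic receptor signal below a set negative limit, without overly bright fluorescence or cell loss, cut at about -3.5 in these data, passing the limit was not always enough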;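 also: z-score of nuclear minus cytoplasmic ring GR-EGFP intensity difference per well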
#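 Medium: Induction medium lacking tetracycline, stripped serum | Probe or stimulus: 1.0 µM final dexamethasone stimulus | Schedule: 48 h induction, then 1 h compound, then 30 min agonist, 37 °C | Signal: Automated 10x imaging of fixed Hoechst-stained cells | Evaluation: Per-cell GR-EGFP intensity, nucleus versus surrounding cytoplasmic ring, well-averaged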
# V-ATPase pHluor: regulators of yeast V-ATPase proton pumping, primary screen, pHLuorin cytosolic pH fluorescence; response, % at 10 µM; 0.37% of 350,000 active; S. cerevisiae; in the data active = response mostly above about 7.3%, no sharp cut-off; inactive = mostly below about 5.4%; also: actives read high
# KCC2 secondary: KCC2 modulators in sodium-free buffer, confirmation, cell-based, HEK293 KCC2, thallium flux, secondary assay; shares compounds with KCC2 mod; FluoZin2 fluorescence; hits give high values; normalised thallium flux (F/F0 slope) at 10 µM; 15% of 3,700 active; AID 1713, 2009;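 active = thallium flux slope above the same plate's solvent-only control mean plus 3 SD; inconclusive = the two replicate wells disagree; inactive = no significant difference from solvent-only control wells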
# KCC2 bumet counter: thallium flux persisting under bumetanide in KCC2 cells, confirmation, counter-screen for KCC2 modulator project, cell-based, HEK293 KCC2, FluoZin2, secondary assay 3. shares compounds with KCC2 mod. HEK293-KCC2 + bumetanide/ouabain; hits give high values. normalized thallium flux at 10 µM. 49% of 3,700 active;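 active = thallium entry rate above the same plate's blocked-transporter control wells by more than 3 SD; inconclusive = the two repeat wells disagree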;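 also: raw slope of fluorescence over initial fluorescence between 10 and 20 s after thallium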
# KCC2 secondary2: KCC2 modulators without ouabain present, confirmation, cell-based, HEK293 KCC2, thallium flux, FluoZin2, secondary assay 2 | shares compounds with KCC2 mod | thallium flux FluoZin2 fluorescence; actives lie on both sides; F/F0 rise rate, 10–20 s post-thallium | normalized thallium flux at 10 µM | 23% of 3,700 active | AID 1715, 2009;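 active = thallium flux slope more than 3 SD above or below the plate's solvent-only control mean, mostly below; inconclusive = the two repeat wells disagreed; inactive = no significant shift from solvent-only controls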;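 also: raw slope with 0.1% DMSO as baseline and bumetanide as block control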
# HEK293 Tl flux: thallium flux modulation in parental HEK cells, confirmation, counter-screen for KCC2 modulator project, cell-based, counterscreen 1. shares compounds with KCC2 mod. HEK293 parental cells, thallium flux FluoZin2, ouabain; baseline-ratio fluorescence slope, 10–20 s after thallium. thallium flux rate (normalised fluorescence) at 10 µM. 46% of 3,700 active. AID 1716, 2009;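 active = thallium flux rate significantly above the same plate's solvent-only control wells, beyond their mean plus 3 SD; inconclusive = the two replicate wells gave conflicting results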
# KCC2 retest ouab: KCC2 inhibitors and activators, ouabain retest, confirmation, HEK-KCC2 cells. HEK293-KCC2, thallium flux FluoZin2 fluorescence; bidirectional: low = inhibitor, high = activator. raw Tl+ flux slope (below DMSO = inhibition, above = activation) at 10 µM. 48% of 3,700 active. shares compounds with KCC2 mod;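 active = thallium flux slope beyond 3 SD from same-plate DMSO control mean in most replicates, usually higher, sometimes lower; inconclusive = repeat tests gave conflicting results; inactive = no significant difference from controls in most replicates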;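 also: slope of initial-normalized fluorescence between seconds 10 and 20 after thallium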
# HEK293 Tl flux2: native HEK Tl+ uptake effects, second counter-screen – HEK cells, counterscreen 2, counter-screen for KCC2 modulator project, confirmation; shares compounds with KCC2 mod; AID 1718, 2009; HEK293 parental, thallium flux FluoZin-2 fluorescence slope; 33% of 3,700 active; thallium flux slope at 10 µM;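 active = thallium flux slope above the same plate's solvent-control mean plus 3 SD in both duplicate wells; inconclusive = duplicate wells that disagreed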;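 also: run without ouabain in cells lacking the KCC2 cotransporter; slope of fluorescence scaled to its starting value between 10 and 20 s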
# * hit, by the source's call; i = inactive; ? = inconclusive; . = not tested or not shown.
SMILES,KCC2 mod,ABCB6 inh MLPCN,p-CIP stab down,Dynein transport,V-ATPase pHluor,KCC2 secondary,KCC2 bumet counter,KCC2 secondary2,HEK293 Tl flux,KCC2 retest ouab,HEK293 Tl flux2
CCCN1C=CC(=CC=C(C#N)C#N)C=C1,-7.8*,98,-93,0.66,-5,0.0021*,-0.0014*,0.023*,?,0.0066*,?
O=C(Nc1ccc2c(c1)OCCO2)C(c1cc2ccccc2o1)N1CCN(C/C=C/c2ccccc2)CC1 (stereo not drawn),.,103,.,.,.,.,.,.,.,.,.
CC1CCCCN1S(=O)(=O)c1ccc(C(=O)Nc2sccc2C(N)=O)cc1 (stereo not drawn),-3.9*,85,-20,-0.25,-2,0.0057,0.0051,0.029,0.0079,0.018,0.012
CSc1ccc(CCNC(=O)CCc2nnc3ccc(N4CCCCC4)nn23)cc1,.,96,-12,.,-1,.,.,.,.,.,.
O=C(NCc1ccccn1)C(=O)Nc1nc(C23CC4CC(CC(C4)C2)C3)cs1,16*,88,-15,-0.71,0,0.012,0.014*,0.034,0.026*,0.026*,0.015*
COc1cccc(S(=O)(=O)N(C)C[C@H]2Oc3ncc(Br)cc3C(=O)N([C@@H](C)CO)C[C@@H]2C)c1,.,97,.,.,-1,.,.,.,.,.,.
Cc1ccc2c(Cl)cc(Cl)c(OCC(=O)NC(C)(C)C)c2n1,6.9*,90,-1,-0.55,0,0.01,0.031*,0.03,0.018*,0.032*,?
CC(C)CCn1c(=S)[nH]c2ncccc2c1=O,51*,98,-5,-0.18,-2,0.012*,0.08*,0.075*,0.067*,0.073*,0.059*
Cc1sc(NC(=S)NC(=O)c2ccco2)c(C#N)c1C,22*,100,4,0.12,-2,0.006,0.022*,?,0.023*,0.03*,0.019*
Cc1cc(C)cc(OC(=O)CCN2C(=O)C3C4C=CC(C5CC45)C3C2=O)c1 (stereo not drawn),0.72,100,-10,-1.2,-4,.,.,.,.,.,.
CC1CCN(CCCn2c(=S)[nH]c3c(sc4ccc([N+](=O)[O-])cc43)c2=O)CC1,0.33,102,2,2,1,.,.,.,.,.,.
COc1ccc(-c2cc(C(F)(F)F)c(C#N)c(SCC(=O)O)n2)cc1,-0.63,97,8,0.71,0,.,.,.,.,.,.
Cc1nn(Cc2ccccc2Cl)c(C)c1NC(=O)CCCn1nc([N+](=O)[O-])c(Cl)c1C,-0.098,96,-22,-0.76,0,.,.,.,.,.,.
Cc1cccc(NC(=O)CCNC(=O)c2ccccc2Cl)n1,.,103,5,.,4,.,.,.,.,.,.
CCOC(=O)N1CCN(C(=O)c2ccccc2CCc2ccccc2)CC1,-2.5,118,1,0.097,2,.,.,.,.,.,.
O=C(NCC1CCCN1S(=O)(=O)c1cccs1)c1ccc(F)cc1 (stereo not drawn),.,482,.,.,1,.,.,.,.,.,.
CC(C)(C)NC(=O)CN1C(=O)NC(c2ccccc2)(c2ccccc2)C1=O,.,98,-4,.,3,.,.,.,.,.,.
CSc1ncnc2c1ncn2CCCNCc1cccc2ccccc12,.,101,.,.,1,.,.,.,.,.,.
CCc1nc2c(OCC(=O)C(C)(C)C)cccn2c1N(C)C(=O)c1ccco1,.,97,.,.,.,.,.,.,.,.,.
Cc1ccc(C(=O)CSc2nnc(COc3cccc4cccnc34)o2)cc1,-4*,98,-12,-0.46,8,?,?,?,0.0069,0.014,0.01
CC1CCCC(NC(=O)COC(=O)CCC(=O)c2cccs2)C1C (stereo not drawn),.,101,.,.,-1,.,.,.,.,.,.
CCCc1nnc(NC(=O)C23CC4CC(CC(C4)C2)C3)s1,.,97,3,.,2,.,.,.,.,.,.
O=C(O)C(Cc1ccccc1)N1C(=O)/C(=C/c2ccccc2)SC1=S (stereo not drawn),-2.1,99,-20,-0.8,0,.,.,.,.,.,.
O=C(c1ccc2c(=O)n(C3CCCC3)c(=S)[nH]c2c1)N1CCN(C2CCCCC2)CC1,8.3*,99,-16,-1,1,0.0063,0.0098*,0.029,0.015*,0.021,0.013*
O=S(=O)(c1cccc2ccccc12)N1CCC2CC1c1cc(-c3ccc4c(c3)OCO4)ccc12 (stereo not drawn),.,97,.,.,.,.,.,.,.,.,.
SMILES,KCC2 mod,ABCB6 inh MLPCN,p-CIP stab down,Dynein transport,V-ATPase pHluor,KCC2 secondary,KCC2 bumet counter,KCC2 secondary2,HEK293 Tl flux,KCC2 retest ouab,HEK293 Tl flux2
COC(=O)C(C)Sc1snnc1-c1ccccc1 (stereo not drawn),.,99,-11,-0.65,5,0.016,0.004,0.029,?,0.015,0.0095
Cc1nc(SCC(=O)NC(C)(C#N)C2CC2)c2c(-c3cccs3)csc2n1 (stereo not drawn),5.1*,94,0,0.4,2,0.011,0.026*,0.03,0.013*,0.033*,0.011*
Cc1ccc(N=Nc2c(C)[nH]n(C(N)=S)c2=O)cc1C,16*,94,-10,1.2,-5,0.0084,0.067*,0.031,0.021*,0.06*,0.009
CS/C(=C/[N+](=O)[O-])Nc1cccc2c1C(C)CC2(C)C (stereo not drawn),-5.1*,99,12,-1.6,-5,0.0083,?,0.032,0.0068,0.014*,0.011
COc1ccc(-c2csc3nc[nH]c(=O)c23)cc1OC,.,107,-17,.,-3,.,.,.,.,.,.
CCN1C(=O)/C(=C/c2ccc(C)s2)NC1=S,.,104,-1,-0.92,2,.,.,.,.,.,.
O=C1c2cccc3c(O)ccc(c23)C(=O)N1Cc1ccccc1,i,108,-648,-0.86,-8,.,.,.,.,.,.
